Source: ChEMBL document CHEMBL1140224, “Dihydrofuro[3,4-c]pyridinones as inhibitors of the cytolytic effects of the pore-forming glycoprotein perforin” (J Med Chem, 2008)
The source made the active and inactive calls. The calls are words filed in the database; no cut-off is given here.

System: Salmonella typhimurium
Test: Mutagenic activity in Salmonella Typhimurium TA100 by Ames assay
Assay type: toxicity, organism-based
Details: salmonella enterica subsp. enterica serovar typhimurium

Compound	Activity
Cc1cc2c(c(=S)[nH]1)C(=O)O/C2=C\c1ccc(C)o1	Active
Cc1cc2c(c(=S)[nH]1)C(=O)O/C2=C\c1ccc[nH]1	Not Active
Cc1cc2c(c(=S)[nH]1)C(=O)O/C2=C\c1ccco1	Active
Cc1cc2c(c(=S)[nH]1)C(=O)O/C2=C\c1csc2ccccc12	Not Active
Cc1cc2c(c(=S)[nH]1)C(=O)O/C2=C\c1cccs1	Not Active

Biological target: Tumor necrosis factor ligand superfamily member 10 (Homo sapiens) (UniProt P50591)
Test: Inhibition of recombinant TRAIL-mediated death of human Jurkat T cells upto 20 uM after 30 mins by 51Cr release assay
Assay type: cell-based
Details: not given
Outline: (§1)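 Fifty thousand 51Cr-labeled Jurkat cells preincubated with 20 µM final inhibitor for 30 min at 37 °C. Anti-Fas agonistic mAb CH11 or recombinant TRAIL, each at 250 ng/mL final, in RPMI with 1% BSA for 2 h. Controls were DMSO diluent and a non-inhibitor at the same concentration; SDS gave maximum release. Supernatant 51Cr γ-counted, triplicates, mean ± SEM.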

Tumor necrosis factor ligand superfamily member 10 (Homo sapiens), sequence (P50591 whole entry): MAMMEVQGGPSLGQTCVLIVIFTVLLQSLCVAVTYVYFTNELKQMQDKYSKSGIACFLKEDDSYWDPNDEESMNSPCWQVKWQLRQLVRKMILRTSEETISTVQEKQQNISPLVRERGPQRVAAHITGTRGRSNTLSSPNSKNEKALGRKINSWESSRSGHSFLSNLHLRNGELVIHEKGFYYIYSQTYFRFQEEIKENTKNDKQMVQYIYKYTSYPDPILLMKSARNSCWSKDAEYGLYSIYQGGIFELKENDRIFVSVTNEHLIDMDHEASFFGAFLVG

Compound	Activity
Cc1cc2c(c(=S)[nH]1)C(=O)O/C2=C\c1ccc(C)o1	inactive

Biological target: Pneumolysin (Streptococcus pneumoniae serotype 4 (strain ATCC BAA-334 / TIGR4)) (UniProt P0C2J9)
Test: Inhibition of Streptococcus pneumoniae pneumolysin-mediated lysis of sheep red blood cells
Details: not given
Outline: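 Single-point test at 20 µM compound, using the perforin/SRBC turbidity format with pneumolysin in place of perforin. Compound in DMSO is preincubated with the lytic protein for at least 30 min. Sheep red blood cells in RBC buffer are then added, and absorbance at 650 nm is read at 0 min and after 15 min at 37 °C. Matching DMSO serves as negative control.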

Pneumolysin (Streptococcus pneumoniae serotype 4 (strain ATCC BAA-334 / TIGR4)), sequence (P0C2J9 whole entry): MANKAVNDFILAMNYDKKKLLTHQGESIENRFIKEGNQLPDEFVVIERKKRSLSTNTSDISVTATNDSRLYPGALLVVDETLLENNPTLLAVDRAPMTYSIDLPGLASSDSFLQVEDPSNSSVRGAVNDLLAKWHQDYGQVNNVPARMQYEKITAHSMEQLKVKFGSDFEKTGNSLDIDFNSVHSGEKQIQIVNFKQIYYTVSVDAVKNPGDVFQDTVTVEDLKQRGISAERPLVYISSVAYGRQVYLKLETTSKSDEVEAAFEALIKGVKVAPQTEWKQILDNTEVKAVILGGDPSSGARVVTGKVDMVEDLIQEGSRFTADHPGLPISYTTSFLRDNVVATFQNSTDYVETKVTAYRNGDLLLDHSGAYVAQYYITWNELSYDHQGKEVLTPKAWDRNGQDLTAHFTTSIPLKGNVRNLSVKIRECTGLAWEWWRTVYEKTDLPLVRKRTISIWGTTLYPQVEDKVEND

Compound	Activity
Cc1cc2c(c(=S)[nH]1)C(=O)O/C2=C\c1ccc(C)o1	inactive

Biological target: T1, Tumor necrosis factor ligand superfamily member 6 (Homo sapiens) (UniProt P48023)
T1 sequence (whole entry): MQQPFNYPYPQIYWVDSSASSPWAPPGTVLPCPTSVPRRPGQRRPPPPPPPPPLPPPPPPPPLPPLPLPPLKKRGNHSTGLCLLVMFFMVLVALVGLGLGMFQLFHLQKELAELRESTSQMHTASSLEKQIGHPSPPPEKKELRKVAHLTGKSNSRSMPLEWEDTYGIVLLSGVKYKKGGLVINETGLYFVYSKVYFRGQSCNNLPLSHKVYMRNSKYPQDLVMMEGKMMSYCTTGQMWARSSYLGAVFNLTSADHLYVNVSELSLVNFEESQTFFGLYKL
Test: Inhibition of Fas ligand-mediated death of human Jurkat T cells upto 20 uM after 30 mins by 51Cr release assay
Assay type: cell-based
Details: not given
Outline: as §1

Compound	Activity
Cc1cc2c(c(=S)[nH]1)C(=O)O/C2=C\c1ccc(C)o1	inactive

Biological target: T2, Perforin-1 (Homo sapiens) (UniProt P14222)
T2 sequence (whole entry): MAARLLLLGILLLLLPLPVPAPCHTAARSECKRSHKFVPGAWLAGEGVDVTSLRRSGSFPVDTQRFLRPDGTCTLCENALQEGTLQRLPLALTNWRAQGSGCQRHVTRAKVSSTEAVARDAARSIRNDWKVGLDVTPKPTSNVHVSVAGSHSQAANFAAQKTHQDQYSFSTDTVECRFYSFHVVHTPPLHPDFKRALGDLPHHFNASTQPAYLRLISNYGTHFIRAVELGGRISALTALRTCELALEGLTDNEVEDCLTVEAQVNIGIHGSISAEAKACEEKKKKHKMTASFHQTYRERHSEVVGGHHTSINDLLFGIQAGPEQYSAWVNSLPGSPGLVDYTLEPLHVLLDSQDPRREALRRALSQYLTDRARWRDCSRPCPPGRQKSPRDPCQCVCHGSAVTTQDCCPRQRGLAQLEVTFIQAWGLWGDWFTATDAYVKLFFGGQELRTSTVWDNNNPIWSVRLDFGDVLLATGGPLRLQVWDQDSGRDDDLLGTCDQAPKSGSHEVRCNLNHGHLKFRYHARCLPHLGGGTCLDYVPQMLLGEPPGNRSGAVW
Test: Inhibition of human KHYG-1 NK cells delivered perforin-mediated death of human K562 cells upto 20 uM preincubated for 20 mins with KHYG-1 cells measured after 30 mins by 51Cr release assay
Assay type: cell-based
Details: in the assay text read “measured after 4 hrs” for “measured after 30 mins”
Outline: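 KHYG-1 NK cells (4 × 10^5/ml, RPMI + 0.1% BSA) given inhibitor up to 20 µM, 20 min at RT. K562 targets labeled with 75 µCi 51Cr for 90 min at 37 °C, added at effector:target 2:1, 4 h at 37 °C. % specific lysis from experimental, spontaneous and maximum release. Mean of triplicates ± SEM; inhibition relative to untreated control, DMSO vehicle control.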

Compound	inhibition [%]
Cc1cc2c(c(=S)[nH]1)C(=O)O/C2=C\c1ccc(C)o1	50
Cc1cc2c(c(=O)[nH]1)C(=O)O/C2=C\c1cc2ccccc2s1	65
Cc1cc2c(c(=S)[nH]1)C(=O)O/C2=C\c1ccc(-c2ccccc2)s1	100
COc1ccc2oc(/C=C3\OC(=O)c4c3cc(C)[nH]c4=S)cc2c1	100
Cc1cc2c(c(=S)[nH]1)C(=O)O/C2=C\c1cc2ccccc2[nH]1	95
Cc1cc2c(c(=S)[nH]1)C(=O)O/C2=C\c1csc2ccccc12	63

System: not listed separately
Test: Cytotoxicity against human KHYG-1 cells assessed as cell viability upto 20 uM after 24 hrs by trypan blue exclusion assay
Assay type: cell-based
Details: read-out: Activity
Outline: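 KHYG-1 cells at 4 × 10^5 cells/ml in RPMI + 0.1% BSA, compound up to 20 µM added for 20 min at RT. RPMI 0.1% BSA added in place of targets, 4 h at 37 °C, then washed ×3 and held 18 to 24 h at 37 °C in complete medium. Trypan blue read: clear cells as percent of total. DMSO vehicle control.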

Compound	viability at 24 h [%]
Cc1cc2c(c(=S)[nH]1)C(=O)O/C2=C\c1ccc(C)o1	72
Cc1cc2c(c(=O)[nH]1)C(=O)O/C2=C\c1cc2ccccc2s1	100
Cc1cc2c(c(=S)[nH]1)C(=O)O/C2=C\c1ccc(-c2ccccc2)s1	0
COc1ccc2oc(/C=C3\OC(=O)c4c3cc(C)[nH]c4=S)cc2c1	0
Cc1cc2c(c(=S)[nH]1)C(=O)O/C2=C\c1cc2ccccc2[nH]1	0
Cc1cc2c(c(=S)[nH]1)C(=O)O/C2=C\c1csc2ccccc12	88

Biological target: T2, Perforin-1 (Homo sapiens)
Test: Inhibition of human CD3-CD56+ NK cell delivered perforin-mediated death of human K562 cells upto 20 uM preincubated for 30 mins with human CD3-CD56+ NK cell measured after 4 hrs by 51Cr release assay
Assay type: cell-based
Details: not given
Outline: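 Human CD3-CD56+ NK cells taken from donor buffy coats by Ficoll then negative MACS selection. Used same day or after up to 3 days in 100 U/mL IL-2. Up to 2 × 10^5 NK cells with inhibitor, DMSO or medium in RPMI 0.1% BSA, 30 min at RT. 1 × 10^4 51Cr-labeled K562 added, 4 h at 37 °C, % specific lysis, triplicates.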

Compound	inhibition [%]
Cc1cc2c(c(=S)[nH]1)C(=O)O/C2=C\c1ccc(C)o1	> 70
